Bioassay records (PubChem)
OX1R antag-1 – human HCRTR1 antagonism; inhibition, % at 5 µM; hit rate 0.43% among 330,000; CHO/OX1R cells, Fluo-8 calcium fluorescence, orexin A; AID 434989; O43613;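 active = inhibition above its plate's threshold, mean inhibition of all tested compounds on the plate plus 3 SD, cut at about 37% in these data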;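 note: 0% = orexin A challenge wells and 100% = SB-334867-A antagonist wells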
V1aR counter – V1a receptor agonism, counter-screen for OXTR agonists | P37288 | CHO-V1R cells, Fluo-8 calcium fluorescence, agonist mode; 0% DMSO, 100% 3 nM vasopressin | activation, % at 3 µM | hit rate 0.25% among 320,000 | AID 2797;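 active = activation above the mean activation of all tested compounds plus 3 SD, per screening run, cut at about 20% in these data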;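 note: signal is peak over basal fluorescence ratio across a 100 second FLIPR read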
OXTR potentiate – human OXTR potentiation. activation, % at 3 µM. hit rate 0.061% among 320,000. P30559. CHO-OTR cells, Fluo-8 calcium fluorescence, potentiator mode; 0% = oxytocin EC15, 100% = EC100;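 active = activation above that plate's cutoff, the mean activation of tested compounds plus 3 SD, cut at about 6.6% in these data, passing the limit was not always enough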;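 note: 100% uses oxytocin at 75 nM as the full agonist control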
Target sequence (P30559 whole entry, looked up): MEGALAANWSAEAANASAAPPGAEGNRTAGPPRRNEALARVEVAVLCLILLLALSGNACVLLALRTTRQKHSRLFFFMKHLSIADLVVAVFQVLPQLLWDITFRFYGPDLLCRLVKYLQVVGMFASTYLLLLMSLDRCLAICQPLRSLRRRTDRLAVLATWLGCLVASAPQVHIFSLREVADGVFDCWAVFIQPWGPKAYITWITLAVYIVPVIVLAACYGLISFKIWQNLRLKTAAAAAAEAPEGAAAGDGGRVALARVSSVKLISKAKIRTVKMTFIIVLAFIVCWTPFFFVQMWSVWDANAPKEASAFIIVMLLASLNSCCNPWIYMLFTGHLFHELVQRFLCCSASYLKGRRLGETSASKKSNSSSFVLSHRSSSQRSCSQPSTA
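assay system = CHO-OTR cells, human receptor | schedule = compound 6 min at room temperature before oxytocin, 100 s read | detection = Fluo-8 intracellular calcium fluorescence, ex 470-495, em 515-575 nm | evaluation = normalized max/min fluorescence ratio, % activation | control set = EC15 oxytocin alone as 0%, 75 nM oxytocin (EC100) as 100%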
OX1R antag-2 – blocks the human orexin 1 receptor | O43613 | OX1R-expressing cells, FRET antagonist read-out | inhibition, % at 6.6 µM | hit rate 1.8% among 330,000; in the data active = inhibition mostly above about 38%, no sharp cut-off; inactive = mostly below about 40%;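 note: 0% = agonist challenge alone and 100% = reference antagonist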
OXTR agonist – activates the human oxytocin receptor | AID 2435 | CHO-OTR cells, Fluo-8 calcium fluorescence; normalized: DMSO 0%, oxytocin 100% | activation, % at 3 µM | hit rate 0.32% among 320,000;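 active = activation above the mean of all tested compounds plus 3 SD, cutoff set per screening run, cut at about 20% in these data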;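 note: peak over basal fluorescence ratio from a 100 s FLIPR kinetic read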
CHO parental Ca – signal in parental CHO cells, OX1R antagonist counter-screen; AID 463079; parental CHO-K1, ATP-induced calcium, Fluo-8 fluorescence; hit rate 0.63% among 330,000; inhibition, % at 5.6 µM;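 active = inhibition above that plate's mean sample inhibition plus 3 SD, cut at about 26% in these data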;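 note: 0% = ATP-challenged DMSO wells and 100% = DMSO wells without ATP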
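Material: parental CHO cells / Compound: single nominal dose of 5.6 µM per compound / Signal: Fluo-8 fluorescence / Replicates: singlicate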
* = called active by the depositor. Hits are enriched below; roughly 2.6% of the tested compounds scored in any of these assays.

SMILES	OX1R antag-1	V1aR counter	OXTR potentiate	OX1R antag-2	OXTR agonist	CHO parental Ca
Cc1ccccc1CS(=O)(=O)c1nnc([C@H](CC(C)C)NC(=O)OC(C)(C)C)o1	9.6	0.3	1.6	12.4	-0.6	43.1*
C=CCSc1nnc(-c2cc3c(C(F)(F)F)nn(C)c3s2)n1C	2.2	-0.4	-8.4	18.3	0.9	1.2
CC(Sc1nc2ccccc2c(=O)n1CC1CCCO1)C(=O)N(C)c1ccccc1 (centres undefined)	-19.1	0.2	-5.1	32.1*	-1.1	-22.1
Cc1ccc(C)c(S(=O)(=O)N2CCCC2CNC(=O)C(=O)NCCc2ccco2)c1 (centres undefined)	11.4	-0.8	-9.6	58.0*	-1.0	-14.6
CCCCn1c(N)c(N(CCOC)C(=O)c2ccc(Br)s2)c(=O)[nH]c1=O	-9.1	-0.6	0.5	10.4	0.0	-7.0
CCCC(=O)OCCNc1cc(SCc2ccco2)c2nonc2c1[N+](=O)[O-]	-18.9	0.1	-6.2	68.4*	-1.5	-14.4
CC(C)Nc1oc(-c2cccc3ccccc23)nc1C#N	-20.3	-1.1	-5.0	5.8	-1.8	-7.9
OCCCNc1nc(-c2ccc(Cl)cc2)nnc1-c1ccc(Br)cc1	-9.3	0.4	-4.2	18.8	-2.7	-7.0
CC(=O)Nc1ccc(NC(=O)c2nc(S(=O)(=O)Cc3cccc(C)c3)ncc2Cl)cc1	25.1	-0.6	-6.0	5.1	-1.2	26.0
N#C/C(=C\c1cc2c(cc1Br)OCO2)c1ccc(C(=O)O)cc1	-11.8	1.2	-0.6	15.7	2.6	100.0*
NC1=NC(=O)/C(=C\c2cc([N+](=O)[O-])ccc2Cl)S1	-14.1	0.1	6.4	49.3*	-0.4	3.5
Cc1ccccc1CCNC(=O)Cn1ccc2cc(S(=O)(=O)N3CCCC3)ccc21	16.2	0.1	-10.9	46.0*	-0.4	-16.2
O=C(COC(=O)/C=C/c1ccccc1[N+](=O)[O-])NCC(F)(F)F	-10.0	1.2	-1.3	32.0	0.8	-10.2
CCOC(=O)N1CCN(c2cc(NCCC(=O)O)c3c4c(onc24)-c2ccccc2C3=O)CC1	-27.5	-0.3	-1.4	73.5*	-0.8	-17.4
O=C(CNC(=O)c1cccs1)OCC(=O)c1ccccc1Cl	-0.9	-0.5	-4.2	2.0	0.6	-5.4
CC1Cc2ccccc2N1C(=O)C1CC(=O)N(c2ccccc2)C1 (centres undefined)	-30.3	-0.1	-10.7	41.5	0.0	-4.1
CN(C)S(=O)(=O)Oc1ccc(C(=O)Nc2cccc(C(F)(F)F)c2)cc1	1.3	9.7	-19.4	51.4*	9.4	52.9*
COc1cc2c(C(=O)N3CCOCC3)c(CSc3ccccc3)n(C)c2cc1Br	-9.2	-1.0	-4.6	56.5*	-2.2	-41.1
CCOC(=O)/C(C#N)=C1/C=Nc2ccccc2N1	4.5	-0.8	0.2	28.1	-0.7	-4.2
Cc1ccc(C)c(C(=O)OCC(=O)Nc2cccc(S(=O)(=O)N3CCCCC3)c2)c1	53.7*	6.3	-11.4	7.8	9.7	15.1
CC(C)C(NC(=O)c1c(F)cccc1F)C(=O)N1CCN(S(=O)(=O)c2ccc(F)cc2)CC1 (centres undefined)	-28.6	-0.1	6.3	2.5	0.5	-22.2
Cc1ccc2nc3nc(NCC4CCCO4)c(C(=O)NC4CCCC4)cc3c(=O)n2c1 (centres undefined)	-19.2	1.8	-2.4	43.3	0.5	-16.7
Cc1sc2ncn(CC(=O)N3CCN(c4ccc(F)cc4)CC3)c(=O)c2c1S(=O)(=O)N1CCOCC1	-17.6	-0.9	5.8	8.6	0.6	-10.4
Cc1cc(-c2ccc(S(=O)(=O)N(C)Cc3ccccc3)cc2)on1	-0.2	3.0	-10.9	29.0	0.2	37.5*
Nc1nc(C2CC2)c(Sc2sc(N)nc2C2CC2)s1	12.3	25.1*	-22.4	9.3	24.6*	4.7
CN(C)c1ccc2nc3ccc(=[N+](C)C)cc-3sc2c1	8.7	0.7	-10.8	58.9*	0.1	-10.4
Cc1nn(C)cc1S(=O)(=O)N1CCN(c2ccccc2F)CC1	-17.0	0.9	-5.9	16.6	-0.6	-21.0
O=C(Nc1nc(-c2ccc(Cl)s2)cs1)c1ccncc1	7.7	7.2	-9.0	44.1*	10.1	-19.8
